Published values gathered from unrelated publications.
Each line is one published result; the experiments were not run side by side.
Target: Tyrosine-protein kinase Fes/Fps (FES, Homo sapiens, UniProt P07332)

| Compound | read-out | mode | method | concentration | quantity | result |
| --- | --- | --- | --- | --- | --- | --- |
| Cn1cc(-c2cccc(N3CCc4c(sc5c4CC(C)(C)C5)C3=O)c2CO)cc(Nc2ccncn2)c1=O | enzyme activity | inhibitor | – | 1 µM | inhibition | 4% |
| c1ccc(C(NCCNC(c2ccccc2)c2ccccc2)c2ccccc2)cc1 | enzyme activity | inhibitor | – | 10 µM | inhibition | -2% |
| Cc1nn(C)cc1-c1nc2c(N3CCN(Cc4ccc(Cl)cc4)CC3)c(Cl)cnc2[nH]1 | binding | – | competition with immobilised ligand | 1 µM | remaining binding | 100% |
| C#Cc1n[nH]c2c(-c3cn([C@@H](C)c4ccccc4)c(=O)[nH]c3=O)cc(F)cc12 | enzyme activity | inhibitor | – | 0.1 µM | inhibition | 7.4% |
| CC(C)(C)c1cc(C=C(C#N)C#N)cc(Br)c1O | enzyme activity | inhibitor | – | 0.5 µM | remaining activity | 105% |
| COc1ncccc1-c1cnn2ccc(N3CCN(C(=O)OC(C)C)CC3)nc12 | binding | – | competition with immobilised ligand | 1 µM | remaining binding | 100% |
| Nc1ncc(-c2nc(N3CCOCC3)nc(N3CCOCC3)n2)c(C(F)F)n1 | binding | – | competition with immobilised ligand | 10 µM | remaining binding | 91% |
| O=c1[nH]c2ccccc2n1C1CCN(Cc2ccc(-c3[nH]c4cc5ncnc5cc4nc3-c3ccccc3)cc2)CC1 | cell-free assay | – | – | 0.5 µM | remaining signal | 101% |
| Cn1cc(-c2cc(F)cc(N3CCn4c(cc5c4CCCC5)C3=O)c2CO)cc(Nc2ccc(N3CCN(C4COC4)CC3)cn2)c1=O | enzyme activity | inhibitor | – | 0.1 µM | inhibition | 9% |
| Cn1cncc1[C@@](O)(COc1ccc(C#N)cc1-c1ccc(OC(F)(F)F)cc1)c1ccc(C#N)cc1 | cell-free assay | – | competition with immobilised ligand | 1 µM | remaining binding | 100% |
| C[C@H](C(=O)N[C@H]1COc2ccccc2[C@@H]1S(C)(=O)=O)c1ccc(F)cc1 | enzyme activity | inhibitor | – | 10 µM | inhibition | -14% |
| C#Cc1n[nH]c2c(-c3cn(C(C)c4ccccn4)c(=O)[nH]c3=O)cc(F)cc12 (stereo not drawn) | enzyme activity | inhibitor | – | 1 µM | inhibition | 5.3% |
